Screening data (PubChem BioAssay)
Mdm2 ligase inh: MDM2-luciferase reporter signal enhancers, primary screen, MDM2 E3 ligase inhibitor project, cell-based, luminescence, 1536-well; signal enhancement, % at 5 µM; 0.11% of 210,000 active; cell-based MDM2 ubiquitination luciferase reporter, 2 h; 0 = plate control, 100 = twice control, blank-subtracted; AID 1230, 2008; E3 ubiquitin-protein ligase Mdm2 (Homo sapiens), Q00987;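 active means signal enhancement of 30% or more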;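 further: luminescence tracks abundance of the self-degrading MDM2-luciferase fusion protein; higher signal means inhibition of MDM2 E3 ligase activity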
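Assay system: stable mammalian line carrying autodegrading MDM2–luciferase fusion reporter; Input: 2000 cells in each well; Compound dosing: single-point 5 µM; Schedule: 2 h compound exposure at 37 °C; Signal: SteadyLite luciferase luminescence after 15 min room-temperature reagent incubation; Evaluation: % luminescence enhancement versus blank-corrected plate control mean; Benchmarks: plate controls and plate blanks.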
KCC2 mod: KCC2 cotransporter modulators, thallium flux, primary screen, cell-based, HEK293 KCC2, FluoZin-2 fluorescence, MLSMR | Solute carrier family 12 member 5 (Homo sapiens), Q9H2X9 | KCC2 cells, thallium flux FluoZin-2 fluorescence | B-score of Tl+ flux slope (higher = more flux/activation; lower = inhibition) at 10 µM | 2.2% of 190,000 active;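 active means thallium flux slope and its plate-corrected score both differing from the plate sample mean at a set confidence after two filtering rounds, in either direction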;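 further: slope of fluorescence scaled to starting intensity during 10 to 20 s after thallium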
ROMK primary: ROMK potassium channel modulators, primary screen, cell-based, thallium flux, MLSMR library; 2% of 130,000 active; B-score at 10 µM; AID 1918, 2009; Tet-inducible ROMK, thallium flux fluorescence; actives lie on both sides; ATP-sensitive inward rectifier potassium channel 1 (Homo sapiens), P48048;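 active means signal ratio slope over the read window, or its plate-corrected B-score, at least 3 SD from the plate mean, either direction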;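 further: B-score of the F/F0 ratio slope over 7 to 12 s after thallium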
Target sequence (P48048 whole entry, looked up): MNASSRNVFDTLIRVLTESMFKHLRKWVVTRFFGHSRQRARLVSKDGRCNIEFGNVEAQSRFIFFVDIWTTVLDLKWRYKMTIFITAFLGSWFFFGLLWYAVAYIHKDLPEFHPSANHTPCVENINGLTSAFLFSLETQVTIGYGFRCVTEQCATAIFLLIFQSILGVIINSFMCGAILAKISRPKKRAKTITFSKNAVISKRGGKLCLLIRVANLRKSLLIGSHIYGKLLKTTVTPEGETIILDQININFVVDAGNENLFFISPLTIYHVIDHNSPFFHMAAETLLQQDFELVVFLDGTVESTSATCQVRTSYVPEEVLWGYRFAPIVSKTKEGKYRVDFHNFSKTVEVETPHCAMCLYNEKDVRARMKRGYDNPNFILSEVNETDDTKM
DTT redox prof: compounds producing H2O2 with reducing agent – biochemical, NIH compound library profiling, artefact control for MLSCN library redox annotation, primary screen | DTT-dependent redox cycling H2O2, phenol red/HRP absorbance; 100% = 100 µM peroxide control, 0% = buffer | activation, % at 10 µM | 0.03% of 200,000 active | AID 878, 2007;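 active means activation of at least 50% relative to the plate's high and low controls in the primary single-dose screen; inactive means activation below 50%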;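 further: compound incubated with DTT at 0.8 mM final as the reducing agent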
PKD1 inh: inhibitors of human PKD1 kinase, biochemical, fluorescence polarization. inhibition, % (concentration not given with the values). PKD1 kinase fluorescence polarization assay. AID 797, 2007. Serine/threonine-protein kinase D1 (Homo sapiens), Q15139. 0.056% of 200,000 active; in the data active means inhibition above about 50%
p97 inhibitor: inhibitors of human p97 ATPase, primary screen, biochemical; 0.42% of 220,000 active; Transitional endoplasmic reticulum ATPase (Homo sapiens), P55072; inhibition, % at 8 µM; recombinant p97 ATPase, Kinase-Glo ATP luminescence, 3 h; in the data active means inhibition above about 15%;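 further: 0% = DMSO vehicle and 100% = wells lacking enzyme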
ROMK retest: ROMK channel modulator hit retest, confirmation, cell-based, thallium flux, duplicate, resupplied hits | shares compounds with ROMK primary | 54% of 3,000 active | normalized thallium flux (F/F0 slope) at 10 µM | fluorescence ratio; stronger effect = lower value | AID 1917, 2009;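 active means Flux at 10 µM at least 3 SD below or above vehicle control mean in one or both replicates; inconclusive means no clear call, values can overlap the other calls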
* marks the source's active call; other numbers are inactive results; u = inconclusive; x = no result given. Only some compounds are listed: those with a hit (about 3.4% of all), similar ones and a draw of the others.

SMILES | Mdm2 ligase inh | KCC2 mod | ROMK primary | DTT redox prof | PKD1 inh | p97 inhibitor | ROMK retest
Cc1cc2cc(CCNC(=O)c3c(-c4ccccc4Cl)noc3C)c(=O)[nH]c2cc1C | -12 | 0.053 | x | 0 | 4 | 0 | x
CCOC(=O)N1CCN(C(=O)CNC(=O)Cn2cnc3ccccc3c2=O)CC1 | -16 | 0.22 | 0.48 | 0 | -4 | -3 | x
COc1ccc(CC2(CO)CCN(Cc3c(C)nn(C(C)C)c3C)CC2)cc1 | 0 | 1.2 | 0.89 | 0 | -1 | 5 | x
CCOCCCNC(=O)c1cc2sc(Cl)cc2n1CC | -12 | -0.0071 | 3.1* | 0 | -5 | 3 | 0.082
N=C1C(c2ccccc2)=C(O)CN1c1cccc(S(=O)(=O)NCc2ccco2)c1 | -13 | 0.062 | x | x | x | 2 | x
O=C(NC(=S)Nc1ccc2c(c1)OCO2)c1ccccc1 | -6 | x | x | 3 | 1 | 4 | x
CN1CCC(N(C)C(=O)/C(C#N)=C/c2ccc(OC(F)F)cc2)CC1 | x | -0.18 | x | x | x | 4 | 0.046*
CNC(=O)c1nnsc1S(=O)(=O)c1ccc(Cl)cc1 | -27 | -0.43 | -5.6* | 1 | -7 | 11 | 0.053*
CCCCCc1ccc(-c2ccc(=O)[nH]n2)cc1 | -21 | x | -0.31 | -3 | -8 | -7 | 0.072
O=C(NCc1cccnc1)c1cc(-c2ccco2)on1 | -4 | x | 2.2 | -1 | -8 | 3 | x
COC(=O)c1cc(C(=O)N2CCN(c3cccc(Cl)c3)CC2)cc([N+](=O)[O-])c1 | -3 | -0.78 | 3.7* | -2 | -7 | 0 | u
CCOc1ccc(C(=O)N(CN2CCCC2=O)c2cccc(Cl)c2)cc1 | -22 | 0.077 | -0.13 | -2 | 4 | 1 | x
N#Cc1nc(N2CCCCC2)nc(N2CCOCC2)n1 | -11 | 0.46 | x | 2 | -11 | 4 | x
N#CC1=C(N)NC(SCc2ccc(Cl)cc2)=C(C#N)C12CCCCC2 | -1 | -1.8 | -0.85 | 1 | -2 | -4 | 0.062*
Cc1ccc(-n2ncc(C(=O)Nc3cc(Cl)cc(Cl)c3)c2C2CCNCC2)cc1C | -14 | -1.2 | -6.1* | -1 | -4 | 1 | 0.048*
O=C(Nc1ccc(OCC(=O)N2CCC(Cc3ccccc3)CC2)cc1)c1ccco1 | -14 | -1.6 | -3.1* | 0 | 5 | 1 | 0.067*
CCc1[nH]nc2c1C(c1ccsc1)C(C#N)=C(N)O2 (stereo not given) | 0 | -1 | -4.3* | 1 | 0 | 2 | 0.063*
CCOC(=O)c1ccccc1NC(=S)N1CC(C)CC(C)C1 (stereo not given) | -14 | -0.13 | x | 0 | 0 | -1 | 0.064*
CC1CCC(C(C)C)C(OC(=O)CSc2nc(N)cc(=O)[nH]2)C1 (stereo not given) | -12 | -1.3 | x | 2 | -6 | -6 | x
Cc1ccccc1C(=O)Oc1cc(N)n(S(=O)(=O)c2ccccc2)n1 | 2 | 0.29 | -0.4 | 0 | -10 | 3 | x
C/C(=N\NC(=O)c1ccccc1F)c1ccc2c(c1)Nc1ccccc1S2 | -15 | -0.83 | x | 2 | 6 | 1 | 0.07
COC(=O)N/N=C(\C)c1ccc(C)c([N+](=O)[O-])c1 | x | 0.29 | 0.072 | 0 | -9 | 4 | x
CC(Nc1cc(N2CCNCC2)ccc1[N+](=O)[O-])c1ccccc1 (stereo not given) | x | -0.74 | -3.2* | 0 | 2 | 0 | 0.053*
O=C1N(Cc2cccc(Cl)c2)C[C@@H]2C[C@@H](c3cccn3-c3cccnc3)N3CCC[C@@]123 | -11 | 0.13 | -2.7* | 0 | 0 | 1 | 0.061*
COc1ccc(-c2nn(-c3ccccc3)cc2C(=O)O)cc1OC | -19 | -1.8 | -0.12 | 0 | -2 | 4 | x
SMILES | Mdm2 ligase inh | KCC2 mod | ROMK primary | DTT redox prof | PKD1 inh | p97 inhibitor | ROMK retest
O=[N+]([O-])c1ccc(S(=O)(=O)CC(CN2CCCCC2)N2CCCCC2)cc1 (stereo not given) | -5 | 1.4 | -4.8* | 1 | -5 | 3 | 0.053*
S=C(Nc1ccccc1)N1CCN(C(=S)Nc2ccccc2)CC1 | -8 | 0.078 | -13* | -1 | -6 | -1 | 0.087
O=C(c1cc(-c2ccccc2)on1)N1CCN(C(=O)c2ccco2)CC1 | -2 | -0.036 | 0.071 | 1 | -14 | 5 | x
O=C(CCn1c2c(c3ccccc31)CCCC2)NNC(=O)c1ccccc1C(=O)O | -10 | 1.2 | x | x | x | 7 | 0.079
N#C/C(=C(/O)C(Cl)(Cl)Cl)c1nc2ccccc2[nH]1 | -10 | -0.34 | -4.9* | x | x | 8 | 0.045*
CCCN1CCC(NC(=S)Nc2ccc([N+](=O)[O-])cc2)CC1 | -15 | 1.4 | -4.4* | 0 | -4 | 1 | 0.056*
CS(=O)(=O)c1ccc(C(=O)Nc2ccc(N3CCOCC3)cc2)c(Cl)c1 | 5 | -0.0084 | 0.05 | 0 | 2 | 5 | x
COc1cc(/C=C(\C#N)C(=O)NC2CCCCC2)ccc1OCc1ccc(C(=O)O)cc1 | -2 | -2.6 | -0.75 | 0 | -2 | 3 | x
CCOC(=O)CNc1nc(Cl)c(C#N)s1 | -17 | 0.62 | -0.077 | -1 | -1 | 11 | x
C/C(=N\NC(=O)c1ccc([N+](=O)[O-])cc1)c1cc2ccccc2oc1=O | -13 | 0.45 | x | 0 | -7 | 4 | x
COc1ccccc1/C=C/C=N/NC(=O)CC1C(=O)NN=C1C (stereo not given) | -10 | 0.31 | -11* | x | x | 6 | 0.077
CCOc1ccc(-c2c[n+](=O)c3c(n2[O-])CCCC3)c(OCC)c1 | 1 | 1.9 | x | -1 | -1 | -5 | x
O=C(O)CSc1c(-c2cccs2)[nH]c2ccccc12 | -18 | -0.65 | x | 0 | -2 | 0 | x
COc1ccc2c(c1)[nH]c1c(N3CCSCC3)ncnc12 | -2 | -2.8 | x | x | x | 9 | u
N#C/C(=C\c1cccc(Oc2ccccc2)c1)C(=O)N1CCOCC1 | -9 | 0.35 | -7* | 0 | 23 | 4 | 0.036*
O=Nc1c2nc3ccccc3n(O)c-2c2ccccc12 | -18 | 0.51 | x | -1 | 7 | 2 | x
CN(C)c1ccc(/C=C/c2cccc[n+]2[O-])cc1 | -1 | -0.41 | -4.4* | x | x | 9 | 0.054*
